Measured values published in ChEMBL document CHEMBL1671617, “Correlation of antimicrobial resistance with beta-lactamases, the OmpA-like porin, and efflux pumps in clinical isolates of Acinetobacter baumannii endemic to New York City” (2008).
≈ marks a conversion by molar mass, not a printed value.

Tests used:
Type in all cases: functional
Acinetobacter baumannii [1] = assay: Antimicrobial activity against ISAba1 linked with the blaOXA-51-type beta-lactamase harboring Acinetobacter baumannii beta clonal group isolate 17 expressing ompA, adeB, adeM, aacA4, blaSHV-5 by agar dilution method
Procedure, shortened: (§1)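 MICs were determined by agar dilution on Mueller-Hinton agar against multidrug-resistant clinical A. baumannii isolates from endemic regional ribotypes, with species confirmed by ribotyping. Selected agents were also tested with and without the efflux inhibitor NMP, fixed at 100 μg/ml in the agar. Meropenem was tested with and without clavulanic acid at 4 μg/ml. A fourfold or greater MIC drop with the additive was scored as significant.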

Acinetobacter baumannii [2] = assay: Antimicrobial activity against Acinetobacter baumannii lambda clonal group isolate 27 expressing ampC, ompA, adeB, adeM, aadB, aadA1 by agar dilution method; procedure, shortened: as §1
Acinetobacter baumannii [3] = assay: Antimicrobial activity against Acinetobacter baumannii unique clonal group isolate 37 expressing ampC, ompA, adeB, adeM by agar dilution method; procedure, shortened: as §1
Acinetobacter baumannii [4] = assay: Antimicrobial activity against ISAba1 linked with the blaOXA-51-type beta-lactamase harboring Acinetobacter baumannii zeta clonal group isolate 25 expressing ampC, ompA, adeB, adeM, aadA1, aacA4, aacC2, blaSHV-5 by agar dilution method; procedure, shortened: as §1
Acinetobacter baumannii [5] = assay: Antimicrobial activity against ISAba1 linked with the blaOXA-51-type beta-lactamase harboring Acinetobacter baumannii beta clonal group isolate 16 expressing ompA, adeB, adeM, aacA4, blaSHV-5 by agar dilution method; procedure, shortened: as §1
Acinetobacter baumannii [6] = assay: Antimicrobial activity against Acinetobacter baumannii alpha clonal group isolate 5 expressing ampC, ompA, adeB, adeM, aacC1, aadA1 by agar dilution method; procedure, shortened: as §1
Acinetobacter baumannii [7] = assay: Antimicrobial activity against ISAba1 linked with the blaOXA-51-type beta-lactamase harboring Acinetobacter baumannii beta clonal group isolate 15 expressing ompA, adeB, adeM, aacA4, blaSHV-5 by agar dilution method; procedure, shortened: as §1
Acinetobacter baumannii [8] = assay: Antimicrobial activity against ISAba1 linked with the blaOXA-51-type beta-lactamase harboring Acinetobacter baumannii lambda clonal group isolate 28 expressing ampC, ompA, adeM, aadB, aadA1 by agar dilution method; procedure, shortened: as §1
Acinetobacter baumannii [9] = assay: Antimicrobial activity against ISAba1 linked with the blaOXA-51-type beta-lactamase harboring Acinetobacter baumannii zeta clonal group isolate 22 expressing ampC, ompA, adeB, adeM, aadA1, aacA4, aacC2, blaSHV-5 by agar dilution method; procedure, shortened: as §1
Acinetobacter baumannii [10] = assay: Antimicrobial activity against Acinetobacter baumannii nu clonal group isolate 34 expressing ampC, ompA, adeB, adeM by agar dilution method; procedure, shortened: as §1
Acinetobacter baumannii [11] = assay: Antimicrobial activity against ISAba1 linked with the blaOXA-51-type beta-lactamase harboring Acinetobacter baumannii unique clonal group isolate 40 expressing ampC, ompA, adeB, adeM, aadA1, aacA4, aacC2, blaSHV-5 by agar dilution method; procedure, shortened: as §1
Acinetobacter baumannii [12] = assay: Antimicrobial activity against Acinetobacter baumannii unique clonal group isolate 38 expressing ampC, ompA, adeB, adeM by agar dilution method
Procedure, shortened: (§2)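 Clinical multidrug-resistant A. baumannii isolates from endemic NYC ribotypes, with species identity confirmed by ribotyping. MICs were determined by agar dilution on Mueller-Hinton agar; tobramycin was tested by this method. Agar dilution was also run for selected agents with and without the efflux inhibitor NMP, added to the agar at a fixed 100 μg/ml.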

Acinetobacter baumannii [13] = assay: Antimicrobial activity against ISAba1 linked with the blaOXA-51-type beta-lactamase harboring Acinetobacter baumannii alpha clonal group isolate 8 expressing ampC, ompA, adeB, adeM, aacC1, aadA1 by agar dilution method; procedure, shortened: as §1
Acinetobacter baumannii [14] = assay: Antimicrobial activity against ISAba1 linked with the blaOXA-51-type beta-lactamase harboring Acinetobacter baumannii alpha clonal group isolate 1 expressing ampC, ompA, adeB, adeM by agar dilution method; procedure, shortened: as §1
Acinetobacter baumannii [15] = assay: Antimicrobial activity against ISAba1 linked with the blaOXA-51-type beta-lactamase harboring Acinetobacter baumannii zeta clonal group isolate 21 expressing ampC, ompA, adeB, adeM, aacC2, blaSHV-5 by agar dilution method; procedure, shortened: as §1
Acinetobacter baumannii [16] = assay: Antimicrobial activity against Acinetobacter baumannii eta clonal group isolate 36 expressing ampC, ompA, adeB, adeM by agar dilution method; procedure, shortened: as §1
Acinetobacter baumannii [17] = assay: Antimicrobial activity against Acinetobacter baumannii eta clonal group isolate 35 expressing ampC, ompA, adeB, adeM by agar dilution method; procedure, shortened: as §1
Acinetobacter baumannii [18] = assay: Antimicrobial activity against Acinetobacter baumannii nu clonal group isolate 31 expressing ampC, ompA, adeB, adeM, aadB, aadA2 by agar dilution method; procedure, shortened: as §2
Acinetobacter baumannii [19] = assay: Antimicrobial activity against Acinetobacter baumannii unique clonal group isolate 39 expressing ampC, ompA, adeM by agar dilution method; procedure, shortened: as §2
Acinetobacter baumannii [20] = assay: Antimicrobial activity against ISAba1 linked with the blaOXA-51-type beta-lactamase harboring Acinetobacter baumannii beta clonal group isolate 11 expressing ompA, adeB, adeM, blaSHV-5 by agar dilution method; procedure, shortened: as §1
Acinetobacter baumannii [21] = assay: Antimicrobial activity against ISAba1 linked with the blaOXA-51-type beta-lactamase harboring Acinetobacter baumannii beta clonal group isolate 10 expressing ompA, adeB, adeM, aacA4, blaSHV-5 by agar dilution method; procedure, shortened: as §1
Acinetobacter baumannii [22] = assay: Antimicrobial activity against Acinetobacter baumannii alpha clonal group isolate 4 expressing ampC, ompA, adeB, adeM, aacC1, aadA1 by agar dilution method; procedure, shortened: as §1
Acinetobacter baumannii [23] = assay: Antimicrobial activity against ISAba1 linked with the blaOXA-51-type beta-lactamase harboring Acinetobacter baumannii lambda clonal group isolate 29 expressing ampC, ompA, adeM, aadB, aadA1 by agar dilution method; procedure, shortened: as §1
Acinetobacter baumannii [24] = assay: Antimicrobial activity against ISAba1 linked with the blaOXA-51-type beta-lactamase harboring Acinetobacter baumannii beta clonal group isolate 12 expressing ompA, adeB, adeM, aacA4, aacC2, blaSHV-5 by agar dilution method; procedure, shortened: as §1
Acinetobacter baumannii [25] = assay: Antimicrobial activity against ISAba1 linked with the blaOXA-51-type beta-lactamase harboring Acinetobacter baumannii alpha clonal group isolate 6 expressing ampC, ompA, adeB, adeM, aacC1, aadA1 by agar dilution method; procedure, shortened: as §1
Acinetobacter baumannii [26] = assay: Antimicrobial activity against ISAba1 linked with the blaOXA-51-type beta-lactamase harboring Acinetobacter baumannii zeta clonal group isolate 26 expressing ampC, ompA, adeB, adeM, aadA1, aacA4, aacC2, blaSHV-5 by agar dilution method; procedure, shortened: as §1
Acinetobacter baumannii [27] = assay: Antimicrobial activity against ISAba1 linked with the blaOXA-51-type beta-lactamase harboring Acinetobacter baumannii beta clonal group isolate 13 expressing ompA, adeB, adeM, aacA4, blaSHV-5 by agar dilution method; procedure, shortened: as §1
Acinetobacter baumannii [28] = assay: Antimicrobial activity against ISAba1 linked with the blaOXA-51-type beta-lactamase harboring Acinetobacter baumannii beta clonal group isolate 14 expressing ompA, adeB, adeM, aacA4, blaSHV-5 by agar dilution method; procedure, shortened: as §1
Acinetobacter baumannii [29] = assay: Antimicrobial activity against Acinetobacter baumannii alpha clonal group isolate 3 expressing ampC, ompA, adeB, adeM, aacC1, aadA1 by agar dilution method; procedure, shortened: as §1
Acinetobacter baumannii [30] = assay: Antimicrobial activity against ISAba1 linked with the blaOXA-51-type beta-lactamase harboring Acinetobacter baumannii zeta clonal group isolate 24 expressing ampC, ompA, adeB, adeM, aadA1, aacA4, aacC2, blaSHV-5 by agar dilution method; procedure, shortened: as §1
Acinetobacter baumannii [31] = assay: Antimicrobial activity against ISAba1 linked with the blaOXA-51-type beta-lactamase harboring Acinetobacter baumannii zeta clonal group isolate 23 expressing ampC, ompA, adeB, adeM, aadA1, aacA4, aacC2, aphA6 by agar dilution method; procedure, shortened: as §1
Acinetobacter baumannii [32] = assay: Antimicrobial activity against ISAba1 linked with the blaOXA-51-type beta-lactamase harboring Acinetobacter baumannii zeta clonal group isolate 19 expressing ampC, ompA, adeB, adeM, aacC2 by agar dilution method; procedure, shortened: as §1
Acinetobacter baumannii [33] = assay: Antimicrobial activity against Acinetobacter baumannii nu clonal group isolate 32 expressing ampC, ompA, adeB, adeM, aadB, aadA2 by agar dilution method; procedure, shortened: as §2
Acinetobacter baumannii [34] = assay: Antimicrobial activity against ISAba1 linked with the blaOXA-51-type beta-lactamase harboring Acinetobacter baumannii beta clonal group isolate 18 expressing ompA, adeB, adeM, aacA4, blaSHV-5 by agar dilution method; procedure, shortened: as §1
Acinetobacter baumannii [35] = assay: Antimicrobial activity against ISAba1 linked with the blaOXA-51-type beta-lactamase harboring Acinetobacter baumannii beta clonal group isolate 9 expressing ampC, ompA, adeB, adeM by agar dilution method; procedure, shortened: as §1
Acinetobacter baumannii [36] = assay: Antimicrobial activity against ISAba1 linked with the blaOXA-51-type beta-lactamase harboring Acinetobacter baumannii alpha clonal group isolate 7 expressing ampC, ompA, adeB, adeM, blaSHV-5 by agar dilution method; procedure, shortened: as §1
Acinetobacter baumannii [37] = assay: Antimicrobial activity against ISAba1 linked with the blaOXA-51-type beta-lactamase harboring Acinetobacter baumannii lambda clonal group isolate 30 expressing ampC, ompA, adeB, adeM, aadB, aadA1 by agar dilution method; procedure, shortened: as §1
Acinetobacter baumannii [38] = assay: Antimicrobial activity against Acinetobacter baumannii nu clonal group isolate 33 expressing ampC, ompA, adeB, adeM by agar dilution method; procedure, shortened: as §1
Acinetobacter baumannii [39] = assay: Antimicrobial activity against Acinetobacter baumannii alpha clonal group isolate 2 expressing ampC, ompA, adeB, adeM, aacC1, aadA1 by agar dilution method; procedure, shortened: as §1
Acinetobacter baumannii [40] = assay: Antimicrobial activity against ISAba1 linked with the blaOXA-51-type beta-lactamase harboring Acinetobacter baumannii zeta clonal group isolate 20 expressing ampC, ompA, adeB, adeM, aacC2 by agar dilution method; procedure, shortened: as §1

SMILES: NC[C@H]1O[C@H](O[C@H]2[C@H](O)[C@@H](O[C@H]3O[C@H](CO)[C@@H](O)[C@H](N)[C@H]3O)[C@H](N)C[C@@H]2N)[C@H](N)C[C@@H]1O [TOBRAMYCIN]
- MIC (Acinetobacter baumannii [1]): > 32 mg/L
- MIC (Acinetobacter baumannii [2]): 0.5 mg/L (≈ 1.07 µM)
- MIC (Acinetobacter baumannii [3]): 2 mg/L (≈ 4.28 µM)
- MIC (Acinetobacter baumannii [4]): > 32 mg/L
- MIC (Acinetobacter baumannii [5]): > 32 mg/L
- MIC (Acinetobacter baumannii [6]): 0.5 mg/L (≈ 1.07 µM)
- MIC (Acinetobacter baumannii [7]): > 32 mg/L
- MIC (Acinetobacter baumannii [8]): 16 mg/L (≈ 34.2 µM)
- MIC (Acinetobacter baumannii [9]): > 32 mg/L
- MIC (Acinetobacter baumannii [10]): 1 mg/L (≈ 2.14 µM)
- MIC (Acinetobacter baumannii [11]): > 32 mg/L
- MIC (Acinetobacter baumannii [12]): < 0.25 mg/L
- MIC (Acinetobacter baumannii [13]): 1 mg/L (≈ 2.14 µM)
- MIC (Acinetobacter baumannii [14]): < 0.25 mg/L
- MIC (Acinetobacter baumannii [15]): 4 mg/L (≈ 8.56 µM)
- MIC (Acinetobacter baumannii [16]): 1 mg/L (≈ 2.14 µM)
- MIC (Acinetobacter baumannii [17]): 1 mg/L (≈ 2.14 µM)
- MIC (Acinetobacter baumannii [18]): > 32 mg/L
- MIC (Acinetobacter baumannii [19]): < 0.25 mg/L
- MIC (Acinetobacter baumannii [20]): 0.5 mg/L (≈ 1.07 µM)
- MIC (Acinetobacter baumannii [21]): 16 mg/L (≈ 34.2 µM)
- MIC (Acinetobacter baumannii [22]): 0.5 mg/L (≈ 1.07 µM)
- MIC (Acinetobacter baumannii [23]): 16 mg/L (≈ 34.2 µM)
- MIC (Acinetobacter baumannii [24]): > 32 mg/L
- MIC (Acinetobacter baumannii [25]): < 0.25 mg/L
- MIC (Acinetobacter baumannii [26]): > 32 mg/L
- MIC (Acinetobacter baumannii [27]): > 32 mg/L
- MIC (Acinetobacter baumannii [28]): > 32 mg/L
- MIC (Acinetobacter baumannii [29]): 0.5 mg/L (≈ 1.07 µM)
- MIC (Acinetobacter baumannii [30]): > 32 mg/L
- MIC (Acinetobacter baumannii [31]): > 32 mg/L
- MIC (Acinetobacter baumannii [32]): 4 mg/L (≈ 8.56 µM)
- MIC (Acinetobacter baumannii [33]): > 32 mg/L
- MIC (Acinetobacter baumannii [34]): > 32 mg/L
- MIC (Acinetobacter baumannii [35]): 2 mg/L (≈ 4.28 µM)
- MIC (Acinetobacter baumannii [36]): 0.5 mg/L (≈ 1.07 µM)
- MIC (Acinetobacter baumannii [37]): > 32 mg/L
- MIC (Acinetobacter baumannii [38]): 1 mg/L (≈ 2.14 µM)
- MIC (Acinetobacter baumannii [39]): 0.5 mg/L (≈ 1.07 µM)
- MIC (Acinetobacter baumannii [40]): 4 mg/L (≈ 8.56 µM)
